ChEMBL document CHEMBL1153034, “Antileishmaniasis activity of flavonoids from Consolida oliveriana” (J Nat Prod, 2009)
Blank lines part the entries; values can stand above or below the molecule they belong to. Active and inactive are the calls of the source. No cut-off for these calls is given here.

Key:
Leishmania peruviana [1] = assay: Antileishmanial activity against extracellular Leishmania peruviana promastigotes after 72 hrs; format: functional, organism-based
Outline: (§1)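 Promastigotes grown in MTL medium plus 10% inactivated FBS, air atmosphere, 28 °C. Compounds at 100, 50, 25, 10 and 1 µM, DMSO 0.1%. Parasites counted in a Neubauer hemocytometer at 24, 48 and 72 h. Average of three separate determinations.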

Leishmania braziliensis [2] = assay: Antileishmanial activity against extracellular Leishmania braziliensis promastigotes after 72 hrs; format: functional, organism-based; outline: as §1
J774.2 = assay: Cytotoxicity against BALB/c mouse J774.2 cells after 72 hrs by trypan blue assay; format: cell-based
Outline: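 J774.2 macrophages in MEM with 10% inactivated FBS, pH 7.2, seeded at 10⁵ cells/mL, 2 days at 37 °C in 5% CO₂. Fresh medium with compound at 100, 50, 25, 10 and 1 µM, 72 h. Dead cells counted by trypan blue (0.1% in phosphate buffer); viability relative to control. IC50 by linear regression of K_c values.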

Leishmania peruviana [3] = assay: Antileishmanial activity against intracellular Leishmania peruviana amastigotes after 10 days by Giemsa staining
Leishmania peruviana [4] = assay: Antileishmanial activity against Leishmania peruviana assessed as abundance of morphologically altered glycosomes at IC25 after 96 hrs by transmission electron microscopy; format: functional, organism-based
[5] = Ratio of compound IC50 to pentostam IC50 for BALB/c mouse J774.2 cells; format: ADME, cell-based; conditions: read-out: Ratio IC50
Leishmania peruviana [6] = assay: Inhibition of succinate catabolite excretion in Leishmania peruviana promastigotes at IC25 after 96 hrs by NMR spectroscopy; format: functional
Outline: (§2)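 Promastigotes of L. (V.) peruviana or L. (V.) braziliensis in MTL medium (initial 5 × 10⁵ cells/mL) received drug at IC25; controls were untreated. After 96 h at 28 °C, cells were spun down at 1500 rpm for 10 min. Excreted end metabolites in the cell-free medium were identified by ¹H NMR and compared with fresh medium and untreated cultures.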

Leishmania peruviana [7] = assay: Effect on glycerol catabolite excretion in Leishmania peruviana promastigotes at IC25 after 96 hrs by NMR spectroscopy; format: functional, organism-based; outline: as §2
Leishmania peruviana [8] = assay: Antileishmanial activity against Leishmania peruviana in BALB/c mouse J774.2 cells assessed as reduction of morphological conversion to parasite amastigote number per cell measured on day 10 by Giemsa staining relative to control; format: functional; parameters: scale not given: the % may be the effect or the level left
[9] = Ratio of compound IC50 to glucatim IC50 for BALB/c mouse J774.2 cells; format: ADME, cell-based; conditions: read-out: Ratio IC50
Leishmania peruviana [10] = assay: Inhibition of acetate catabolite excretion in Leishmania peruviana promastigotes at IC25 after 96 hrs by NMR spectroscopy; format: functional; outline: as §2
Leishmania peruviana [11] = assay: Effect on pyruvate catabolite excretion in Leishmania peruviana promastigotes at IC25 after 96 hrs by NMR spectroscopy; format: functional, organism-based; outline: as §2
Leishmania peruviana [12] = assay: Increase in L-alanine catabolite excretion in Leishmania peruviana promastigotes at IC25 after 96 hrs by NMR spectroscopy; format: functional, organism-based; outline: as §2
Leishmania peruviana [13] = assay: Antileishmanial activity against Leishmania peruviana assessed as induction of death of parasite with distortion of parasite body at IC25 after 96 hrs by transmission electron microscopy; format: functional, organism-based
Outline: (§3)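 L. (V.) peruviana MHOM/PE/1984/LC26 or L. (V.) braziliensis MHOM/BR/1975/M2904 promastigotes at 5 × 10⁶ cells/mL in MTL medium plus 10% inactivated FBS, in air at 28 °C, with drug at IC25 for 96 h. Pellets were PBS-washed, fixed 2 h at 4 °C in 2% (v/v) p-formaldehyde-glutaraldehyde in 0.05 M cacodylate (pH 7.4), and examined by TEM against untreated parasites.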

Leishmania peruviana [14] = assay: Antileishmanial activity against Leishmania peruviana assessed as disruption of parasite cytoplasm at IC25 after 96 hrs by transmission electron microscopy; format: functional, organism-based; outline: as §3
Leishmania braziliensis [15] = assay: Antileishmanial activity against intracellular Leishmania braziliensis amastigotes after 72 hrs by Giemsa staining; format: functional, organism-based
Leishmania peruviana [16] = assay: Antileishmanial activity against Leishmania peruviana infected in BALB/c mouse J774.2 cells assessed as decrease in parasite infection rate measured on day 10 relative to control; format: functional; parameters: scale not given: the % may be the effect or the level left
[17] = Mus musculus, BALB/c, J774.2, 72 h

Molecule: MEGLUMINE ANTIMONATE
- IC50 (Leishmania peruviana [1]): 15.3 µM
- IC50 (Leishmania braziliensis [2]): 25.6 µM
- IC50 (J774.2; j774.2): 15.2 µM

- IC50 (Leishmania peruviana [1]; Leishmania peruviana, 72 h): 87 µM
- IC50 (Leishmania braziliensis [2]; Leishmania braziliensis, 72 h): 51.6 µM
Molecule: CC(=O)OC[C@H]1O[C@@H](Oc2c(-c3ccc(O)c(O)c3)oc3cc(O)cc(O)c3c2=O)[C@H](O)[C@@H](O)[C@H]1O
- IC50 (J774.2; [17]): 61.3 µM

- IC50 (Leishmania peruviana [1]; Leishmania peruviana, 72 h): 71.3 µM
- IC50 (Leishmania braziliensis [2]; Leishmania braziliensis, 72 h): 53.6 µM
Molecule: O=c1c(O)c(-c2ccc(O)cc2)oc2cc(O)cc(O)c12 [KAEMPFEROL]
- IC50 (J774.2; [17]): 53.7 µM

- IC50 (Leishmania peruviana [1]; Leishmania peruviana, 72 h): 53.3 µM
- IC50 (Leishmania braziliensis [2]; Leishmania braziliensis, 72 h): 52.5 µM
Molecule: O=c1c(O[C@@H]2O[C@H](CO)[C@H](O)[C@H](O)[C@H]2O)c(-c2ccc(O)cc2)oc2cc(O)cc(O)c12 [TRIFOLIN]
- IC50 (J774.2; [17]): 161 µM

Molecule: O=c1c(O)c(-c2ccc(O)c(O)c2)oc2cc(O)cc(O)c12 [QUERCETIN]
- IC50 (Leishmania peruviana [1]; Leishmania peruviana, 72 h): 60 µM
- IC50 (Leishmania braziliensis [2]; Leishmania braziliensis, 72 h): 30.5 µM
- IC50 (J774.2; [17]): 125 µM

- IC50 (Leishmania peruviana [1]; Leishmania peruviana, 72 h): 11.2 µM
- IC50 (Leishmania braziliensis [2]; Leishmania braziliensis, 72 h): 46.8 µM
Molecule: CC(=O)Oc1cc(OC(C)=O)c2c(=O)c(OC(C)=O)c(-c3ccc(OC(C)=O)c(OC(C)=O)c3)oc2c1
- Activity (Leishmania peruviana [3]): Active
- Activity (Leishmania peruviana [4]): Active
- selectivity ratio [5]: 10
- inhibition (INH) (Leishmania peruviana [6]): 30%
- Activity (Leishmania peruviana [7]): Active
- Activity (Leishmania peruviana [8]): 72%
- selectivity ratio [9]: 10
- inhibition (INH) (Leishmania peruviana [10]): 30%
- Activity (Leishmania peruviana [11]): Active
- Activity (Leishmania peruviana [12]): Active
- Activity (Leishmania peruviana [13]): Active
- Activity (Leishmania peruviana [14]): Active
- Activity (Leishmania braziliensis [15]): Active
- Activity (Leishmania peruviana [16]): 40%
- IC50 (J774.2; [17]): 109 µM
